The test system of data set [1] is Staphylococcus aureus. As to the kind of experiment: Effect on Staphylococcus aureus Newman growth at 0.2 mM after overnight incubation by plate reader method. It is filed as organism-based. Conditions: 200 µM. Summed up: (§1)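 DMSO stock (20 mM) diluted in TSB to final 0.2 or 0.05 mM, overlaid with paraffin, pre-warmed 4 h at 37 °C. Overnight cultures adjusted to OD600 ~1.0 and inoculated to final OD600 ≈ 0.05. DMSO-matched growth controls. Incubated overnight at 37 °C; OD600 read every 30 min.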

Data set [2] relates to Staphylococcus aureus. As to the kind of experiment: Effect on methicillin-resistant Staphylococcus aureus USA400 MW2 growth at 0.05 mM after overnight incubation by plate reader method. Conditions: 50 µM. It is filed as organism-based. In short, it runs like this:
as §1

For data set [3], the system named is Staphylococcus aureus. As to the kind of experiment: Effect on methicillin-resistant Staphylococcus aureus USA300 LAC growth at 0.2 mM after overnight incubation by plate reader method. It is filed as organism-based. Conditions: 200 µM. Summed up:
as §1

The test system of data set [4] is Staphylococcus aureus. As to the kind of experiment: Sensitization of methicillin-resistant Staphylococcus aureus USA400 MW2 to human whole blood assessed as cell survival at 1 uM after 6 hrs by serial dilution method (reference value: 10.8%). It is filed as functional. Particulars: MW2 USA400, 6 h.
The test system of data set [5] is Staphylococcus aureus. Kind of data set: Sensitization of methicillin-resistant Staphylococcus aureus Mu 50 to human whole blood assessed as cell survival at 1 uM after 6 hrs by serial dilution method (reference value: 16.11%). Conditions: Mu50, 6 h. It is filed as functional.
The test system of data set [6] is Staphylococcus aureus. As to the kind of experiment: Attenuation of Staphylococcus aureus Newman virulence in BALB/c mouse lethal infection model assessed as mouse survival administered ip every 12 hrs for 108 hrs followed by 2 x 10^7 CFU bacterial challenge after first 12 hrs of compound dosing measured 4 days post challenge. It is filed as functional. In short, it runs like this: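 Female BALB/c mice, 6-8 weeks old, kept specific pathogen-free. Dosed ip at 50 or 200 mg/kg every 12 h for 108 h (4.5 d). Challenged 12 h after the first dose with 2 × 10^7 CFU S. aureus Newman. Mortality followed; n = 15; log-rank test.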

Data set [7] deals with Staphylococcus aureus. As to the kind of experiment: Attenuation of Staphylococcus aureus Newman virulence in BALB/c mouse systemic infection model assessed as decrease in bacterial survival in heart at 50 mg/kg, ip administered every 12 hrs for 108 hrs followed by bacterial challenge after first 12 hrs of compound dosing measured 5 days post infection. Format: functional. Summed up:
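Abscess model in female BALB/c mice, 6-8 weeks old. Dosed ip every 12 h for 108 h; retro-orbital challenge with 1 × 10^7 CFU Newman in 100 µL at 12 h. Sacrificed day 5. Kidneys and hearts homogenised in PBS plus 0.1% Triton X-100 and plated on TSA for CFU. n = 13; two-tailed Mann-Whitney.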

Data set [8] relates to Staphylococcus aureus. As to the kind of experiment: Attenuation of methicillin-resistant Staphylococcus aureus USA400 MW2 virulence in BALB/c mouse systemic infection model assessed as decrease in bacterial survival in kidney at 50 mg/kg, ip administered every 12 hrs for 108 hrs followed by bacterial challenge after first 12 hrs of compound dosing measured 5 days post infection. It is filed as functional. Summed up: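 Female BALB/c mice, 6-8 weeks old. Dosed ip every 12 h for 108 h. Challenged with 100 µL at 12 h: 1.6 × 10^8 CFU Mu50 or 4 × 10^7 CFU USA400 MW2. Sacrificed 5 days post-infection. Livers and kidneys homogenised in PBS/0.1% Triton X-100, serially plated on TSA, CFU counted; two-tailed Mann-Whitney.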

The test system of data set [9] is Trichophyton rubrum. As to the kind of experiment: Antifungal activity against naftifine-sensitive Trichophyton rubrum after 7 days by serial dilution method. Format: functional. Summed up: (§2)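 Broth serial dilution in 96-well plates per NCCLS recommendations. Medium: RPMI 1640 buffered with 0.165 M MOPS. Fungi were ATCC strains or clinical isolates.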
Data set [10] deals with Nannizzia gypsea. Kind of data set: Antifungal activity against naftifine-sensitive Microsporum gypseum after 7 days by serial dilution method. It is filed as functional. In short, it runs like this:
as §2

Molecules are shown by their SMILES.

On to `COc1ccc(/C=C/CN(C)Cc2ccc3c(c2)CCCCC3)cc1.Cl`, for which the Activity entry is on record as “Non-toxic” in data set [1]; “Non-toxic” in [2]; “Non-toxic” in [3]; 1.62 log10CFU in data set [7]; 99.5% in data set [8]. In addition, the survival at 1 µM came out at 0.2% in data set [4] and 0.4% in data set [5]. Also, in data set [6], the Survival is recorded as 83%. The “MIC=<80” value worked out at 8 µg/mL in data set [9] and 16 µg/mL in [10].

These data come from ChEMBL document CHEMBL3826951, “Discovery of Benzocycloalkane Derivatives Efficiently Blocking Bacterial Virulence for the Treatment of Methicillin-Resistant S. aureus (MRSA) Infections by Targeting Diapophytoene Desaturase (CrtN)” (J Med Chem, 2016).
